From PubChem BioAssay
Platelet DG rel: modulates dense granule release in human platelets; human platelet-rich plasma, SFLLRN dense granule ATP release, luminescence; inhibition, %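 (compounds screened at 7.5 µM in platelet-rich plasma)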; 300,000 tested, 0.22% active; AID 1663;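 active means mean replicate score, as percent of positive control, at or above 50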
SENP7 inh: SENP7 protease inhibition. Q9BQF6. recombinant SENP7, Z-RLRGG-aminoluciferin luminescence, 40 min. inhibition, % at 5 µM. 330,000 tested, 1.5% active. AID 434973;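 active means inhibition above about 50% at the single test dose, limit read from the data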;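 further: plate controls were DMSO with enzyme for no effect and no enzyme buffer wells for full effect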
SENP8 block-1: blocks human SENP8 cleavage of Nedd8 substrate; 360,000 tested, 0.64% active; recombinant SENP8, Nedd8 substrate fluorescence; Q96LD8; inhibition, % at 20 µM; in the data active means inhibition mostly above about 40%, no sharp cut-off; inactive means mostly below about 27%
SENP1 FRET inh: inhibitors of human SENP1 SUMO protease catalytic domain; 360,000 tested, 0.21% active; recombinant SENP1 catalytic domain, CyPet-SUMO1-YPet FRET cleavage; inhibition, % at 10 µM; AID 624204;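 active means inhibition at least 30% at 10 µM, raw YFP signal under a set limit, fluorescence ratio 0.5 to 1.5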;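 further: 0% = enzyme with DMSO and 100% = no enzyme wells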
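Compound: 10 µM single point, 0.5% DMSO; Test system: hSENP1 catalytic domain, recombinant; Timing: 50 min reaction at room temperature; Technique: FRET, CFP and YFP emission; Control set: no-enzyme wells low, DMSO-plus-enzyme wells high control.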
SENP8 block-2: blocks the human protease SENP8. Q96LD8. purified SENP8, Z-RLRGG-aminoluciferin cleavage, luminescence. inhibition, % at 10 µM. 330,000 tested, 1.2% active; in the data active means inhibition above about 50%
SENP6 inh: blocks the human protease SENP6; AID 2599; 330,000 tested, 1.8% active; Q9GZR1; inhibition, % at 10 µM; Recombinant SENP6 catalytic domain, aminoluciferin luminescence;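 active means inhibition above about 50% at the single tested dose, limit read from the data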;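 further: plate controls were DMSO wells with enzyme for no effect and DMSO wells lacking enzyme for full effect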
Target sequence (Q9GZR1 628-1112 limits assumed): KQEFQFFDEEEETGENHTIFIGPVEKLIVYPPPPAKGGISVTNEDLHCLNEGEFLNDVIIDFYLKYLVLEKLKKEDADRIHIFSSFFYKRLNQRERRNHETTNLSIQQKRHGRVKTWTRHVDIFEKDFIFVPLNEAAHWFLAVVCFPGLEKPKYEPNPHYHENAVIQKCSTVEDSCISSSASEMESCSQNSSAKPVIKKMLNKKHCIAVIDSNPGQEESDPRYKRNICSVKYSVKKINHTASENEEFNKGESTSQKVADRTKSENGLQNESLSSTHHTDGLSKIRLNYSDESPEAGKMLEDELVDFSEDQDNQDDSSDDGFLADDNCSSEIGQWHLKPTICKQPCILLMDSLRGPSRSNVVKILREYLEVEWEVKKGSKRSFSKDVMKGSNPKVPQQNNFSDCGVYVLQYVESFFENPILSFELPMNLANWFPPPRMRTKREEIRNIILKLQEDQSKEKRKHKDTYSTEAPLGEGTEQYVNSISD
SENP8 conf: confirmation of human SENP8 protease inhibitors; shares compounds with SENP7 inh; Recombinant SENP8, Z-RLRGG-aminoluciferin luminescence, 60 min; inhibition, % at 12.5 µM; 6,200 tested, 40% active;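 active means mean inhibition across replicates above about 50%, limit read from the data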
SENP6 conf: confirmation of human SENP6 protease inhibitors. shares compounds with SENP7 inh. recombinant SENP6, Z-RLRGG-aminoluciferin luminescence. inhibition, % at 12.5 µM. 6,200 tested, 58% active
SENP7 confirm: confirmation of human SENP7 protease inhibitors | recombinant SENP7, Z-RLRGG-aminoluciferin luminescence, 40 min | shares compounds with SENP7 inh | 6,200 tested, 69% active | AID 488917 | inhibition, % at 12.5 µM
Casp3 select: inhibits human caspase-3 in SENP selectivity test; shares compounds with SENP7 inh; purified caspase-3, Z-DEVD-aminoluciferin luminescence, 60 min; inhibition, % at 12.5 µM; 6,200 tested, 60% active; AID 488918;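 active means mean inhibition above about 50%, limit read from the data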;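 further: plate controls were enzyme with DMSO for no effect and wells without caspase-3 for full effect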
Target sequence (P42574 28-227 limits assumed): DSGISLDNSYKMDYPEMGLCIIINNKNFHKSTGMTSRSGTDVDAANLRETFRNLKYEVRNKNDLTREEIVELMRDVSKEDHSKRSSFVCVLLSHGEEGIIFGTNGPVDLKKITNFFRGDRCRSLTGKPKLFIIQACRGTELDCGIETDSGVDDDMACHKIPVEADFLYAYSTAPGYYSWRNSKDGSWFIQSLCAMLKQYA
Luc interf: luminescence interference (SENP counter-screen). shares compounds with SENP7 inh. Pre-incubated SENP8/Z-RLRGG-aminoluciferin, luciferase luminescence interference. inhibition, % at 12.5 µM. 6,200 tested, 39% active. AID 488919;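 active means mean inhibition above about 50% when retested at one dose, limit read from the data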;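 further: plate controls were DMSO wells with completed reaction for no effect and substrate without enzyme for full effect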
* hit, by the source's call; . = not tested or not shown. Rows were chosen to be rich in hits. Some 2.6% of all compounds tested hit in one or more screens of this group.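 How the source made its calls, unless noted: active means mean inhibition above about 50% in the one-dose retest (limit read from the data); inactive means the rest.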

SMILES	Platelet DG rel	SENP7 inh	SENP8 block-1	SENP1 FRET inh	SENP8 block-2	SENP6 inh	SENP8 conf	SENP6 conf	SENP7 confirm	Casp3 select	Luc interf
CC(C)(C)C(=O)N1CCN(c2ccc3c(c2)C2CC3CCN2C(=O)OCc2ccccc2)CC1 (centres undefined)	.	.	11.8	-0.1	.	.	.	.	.	.	.
Oc1cccc2oc(=S)[nH]c12	.	.	-0.5	2.8	.	.	.	.	.	.	.
CC1(C)C2CCC1(CS(=O)(=O)NCc1ccc(Cl)cc1Cl)C(=O)C2 (centres undefined)	6.7	-8.2	12.3	-0.4	10.1	-10.8	.	.	.	.	.
O=C(/C=C/c1ccco1)Nc1scc(-c2ccccc2)c1C(=O)O	4.3	95.0*	-4.4	-0.7	97.1*	97.8*	98.1*	98.8*	102.1*	97.9*	97.4*
Cc1cccc(/C(N)=N/OC(=O)c2cccnc2)c1	2.4	79.9*	24.9	-0.8	49.4	69.5*	46.6	54.1*	84.6*	84.1*	58.2*
O=C1c2ccccc2-c2nnc(-c3ccc(F)cc3)cc21	28.5	98.7*	41.9*	2.7	90.4*	83.0*	86.3*	84.5*	82.1*	43.6	0.6
O=C(COc1ccc(Cl)cc1Cl)Nc1ccc(-c2ccc(N3CCOCC3)nn2)cc1	8.0	1.1	-63.0	1.0	-3.8	-0.1	.	.	.	.	.
CSc1ncccc1C(=O)OCC(=O)c1ccccc1	-5.5	33.8	-0.7	2.8	28.0	53.2*	6.8	20.4	70.3*	56.3*	-1.5
Cc1ccc(C(=O)c2c(C)oc3c2C(=O)C(=O)c2ccccc2-3)cc1	-4.4	51.0*	105.9*	6.5	29.4	19.0	22.2	56.6*	17.2	-1.7	0.6
Cc1cc(=O)oc2cc(NC(=S)NNC(=O)c3c(Cl)cnn3C)ccc12	0.1	-1.0	-431.4	-6.8	0.2	41.3	.	.	.	.	.
CN(C(=O)Nc1cccc([N+](=O)[O-])c1)c1ccccc1	.	.	18.8	0.4	.	.	.	.	.	.	.
Cc1ccc(C(=O)O/N=C(\N)c2ccccn2)cc1C	18.6	97.5*	18.6	4.9	92.8*	98.0*	95.3*	95.4*	101.3*	96.1*	85.8*
CN(CC(=O)Nc1ccc(F)c(F)c1F)C(=O)Cc1ccc(S(=O)(=O)N2CCOCC2)s1	.	.	8.5	-0.1	.	.	.	.	.	.	.
COc1cc2sc3ccc(C#CC4(O)CCCCC4)cc3c(=O)c2cc1OC	56.0*	99.2*	-473.4	-116.4	94.3*	97.8*	66.5*	69.8*	91.0*	80.8*	23.7
O=C(Nc1nc(-c2ccc3c(c2)OCCO3)cs1)C1CCCC1	-14.6	-1.1	14.3	-7.3	-6.3	2.7	.	.	.	.	.
O=C(C[C@@H]1C/C=C/CCCC(=O)O[C@H](c2ccccc2)CNC1=O)N[C@H](CO)Cc1ccccc1	.	7.7	14.3	-1.6	-3.7	-8.8	.	.	.	.	.
COc1ccc(CCNC(=O)CCCn2c(=S)[nH]c3cc4c(cc3c2=O)OCO4)cc1OC	.	.	16.4	2.8	.	.	.	.	.	.	.
COc1ccc(CCNC(=O)CCNS(=O)(=O)c2cccc3nsnc23)cc1OC	-2.7	12.9	4.8	1.3	5.8	-7.0	.	.	.	.	.
COc1ccc(OCCC(=O)Nc2ccccc2)cc1	-4.8	-9.3	0.1	0.2	-19.8	6.1	.	.	.	.	.
O=C1c2ccccc2[C@@H]2C[C@@H](O)[C@H](Nc3cccc4ccccc34)CCN12	.	18.0	-253.9	-48.3	.	.	.	.	.	.	.
COc1cc(CN2C(=S)NC(C)(C)CC2(C)O)cc(OC)c1 (centres undefined)	3.4	-2.3	-2.1	2.7	-2.3	-5.5	.	.	.	.	.
CC(=C\c1ccccc1)/C=C1/SC(=S)N(CCC(=O)O)C1=O	-4.3	1.9	17.1	-4.0	88.6*	91.2*	30.4	91.9*	94.3*	80.0*	50.9*
CCOC(=O)c1ccc(OCC(=O)c2ccc(O)cc2O)cc1	-38.6	20.4	-3.6	-0.5	32.8	55.1*	26.4	25.7	64.4*	65.7*	29.8
CCc1ccc(C(=O)/C=C2\Sc3ccccc3NC2=O)cc1	-8.4	2.5	15.3	2.7	32.3	70.0*	69.0*	68.0*	87.8*	61.1*	14.4
CC(=O)Nc1ccc(OCc2ccc3c(c2)OCO3)cc1	36.0	84.7*	15.6	1.8	67.6*	82.4*	74.9*	74.1*	93.4*	87.8*	51.3*
SMILES	Platelet DG rel	SENP7 inh	SENP8 block-1	SENP1 FRET inh	SENP8 block-2	SENP6 inh	SENP8 conf	SENP6 conf	SENP7 confirm	Casp3 select	Luc interf
COc1ccc(Nc2nc(-c3cccnc3)cs2)c(OC)c1	-0.3	-17.6	6.7	2.3	-8.9	11.7	.	.	.	.	.
Cc1nnc2ccc(-c3ccc(NS(=O)(=O)c4ccccc4)cc3)nn12	.	0.0	-293.3	4.8	5.3	3.6	.	.	.	.	.
O=c1c2c(nc3cc(-c4ccc(Cl)cc4)[nH]n13)CCS2	5.5	72.8*	-397.0	-37.5	84.8*	88.0*	-2.0	2.5	4.1	24.2	12.2
COC(=O)CC(NC(=S)NC(=O)c1ccccc1)c1ccc(Br)cc1 (centres undefined)	2.8	7.1	4.7	-0.9	3.1	17.0	.	.	.	.	.
CCCNC(=O)C1(C)CCCN(C(=O)c2ccccc2F)C1 (centres undefined)	.	.	2.8	0.0	.	.	.	.	.	.	.
CCCc1ccc(-c2ccc(/C=C/C(=O)O)cc2)nc1	-9.4	.	-84.3	2.5	.	.	.	.	.	.	.
O=C(O)c1cc(-c2ccc3ccccc3c2)nc2ccc(F)cc12	-2.4	32.9	-369.0	-1.8	66.0*	72.8*	-2.1	5.8	14.4	9.4	24.0
COc1cc(SC)ccc1C(=O)Nc1ccc2ncccc2c1	9.4	88.4*	-23.4	1.1	88.4*	93.8*	3.3	77.1*	95.3*	67.7*	38.0
O=C(Nc1scc(-c2ccccc2)c1C(=O)O)c1ccc(F)cc1	11.9	70.9*	-77.1	-1.4	91.9*	91.5*	92.7*	94.4*	101.5*	95.7*	92.1*
COc1ccc(OC)c(NC(=O)c2cc3n(n2)C(C(F)(F)F)CC(c2ccc4c(c2)OCO4)N3)c1 (centres undefined)	-0.4	14.2	17.9	2.1	0.9	25.9	.	.	.	.	.
COc1ccc(-c2ccc(C(=O)N3CCOCC3)c3occc23)c(C)c1	.	.	1.8	-0.8	.	.	.	.	.	.	.
CCC(C)NS(=O)(=O)c1ccc(NC(=O)c2cccs2)cc1 (centres undefined)	5.4	23.5	-4.7	3.3	-1.5	8.1	.	.	.	.	.
CC1=NN(C(N)=S)C(=O)C1N=Nc1ccc(Br)cc1 (centres undefined)	-7.8	74.1*	35.7	3.6	92.2*	96.3*	25.9	40.4	27.4	40.0	23.3
COc1ccc(OC)c(NC(=O)Nc2ccc3c(c2)CCC3)c1	3.3	13.9	9.6	1.4	6.5	16.9	.	.	.	.	.
